The results in this text go back to PubChem BioAssay.

Usually viability stands for a read-out of living cells in per cent, often relative to untreated cells. The term inhibition denotes the drop in the measured response relative to a control, in per cent.

Assay [1] can be described thus: SK-BR-3 cell growth inhibitors, pilot screen, 24 h, human (AID 572;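 active = viability at or below 10% of carrier control in both of two separate runs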;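 note: compound exposure lasted between 18 and 24 h rather than exactly 24 h; 100% = carrier-treated control wells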). To be noted: SK-BR-3 viability, CellTiter-Glo luminescence, at 10 µM, stronger effect = lower value. A general note: In ATP-based viability assays light output follows the ATP content of the culture.
Assay [2] in a line: HUVEC growth inhibition – cell-based, human, primary screen (AID 575;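 active = viability at or below 30% in both replicate assays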;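 note: 100% = median of untreated cell wells with 0.1% DMSO on each plate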). To be noted: HUVEC proliferation, CellTiter-Glo luminescence, 72 h; at 10 µM; stronger effect = lower value. A digest of the protocol: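 Timing: 72 h treatment at 37 °C; material: HUVEC primary cells; technique: CellTiter-Glo luminescence measuring cellular ATP; controls: vehicle and MePR control wells; measure: percent of median DMSO-control luminescence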

Assay [3] can be described thus: growth inhibitors of H69AR lung tumor, primary screen, human, duplicate replicates (AID 580).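 Note: 100% = mean luminescence of untreated wells and 0% = no signal.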 The settings on record: H69AR lung tumor cells viability, ATP luminescence, 72 h; at 10 µM; stronger effect = lower value.
Assay [4] is described as follows: reversal of MRP1-mediated doxorubicin resistance, pilot screen, H69AR cells, doxorubicin co-treatment (AID 601;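 active = viability loss from added drug above about 55%, and viability with drug at most 40%, in both replicates, limit read from the data, passing the limit was not always enough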). The settings on record: CellTiter-Glo, 72 h, at 10 µM; for differential viability (reversal): stronger effect = higher value.
A short description of assay [5]: 384-well plate pilot, post-Golgi transport modulator project, inhibition of yeast transport mutant growth (AID 636; in the data active = inhibition above about 31%). To be noted: absorbance 615 nm, about 18 h, stronger effect = higher value.
Assay [6] in a line: growth suppression of yeast trafficking mutant, preliminary HTS, modulators of trafficking downstream of Golgi apparatus project, 1536-format plate, OD 615 nm (AID 637; in the data active = inhibition above about 30%). To be noted: yeast transport mutant growth, absorbance 615 nm, 18 h; stronger effect = higher value.
Where [7] appears, read: H69AR cells + 2 uM doxorubicin, measured here: viability with 2 uM doxorubicin, stronger effect = lower value.
Setting [8] is: H69AR cells, compound alone cytotoxicity.

The structures appear in SMILES notation. Activity calls are given as the source filed them.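 Rule for the calls, unless noted: active = viability at or under a set limit in both replicates, limit being median viability minus 3 SD (cut at about 48% in these data, passing the limit was not always enough); inconclusive = at or under the limit in just one replicate; inactive = at or above the limit in both replicates.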

With `Cc1nc2sccn2c(=O)c1CCN1CCC(=C(c2ccccc2)c2ccc(F)cc2)CC1`, the viability in assay [1] is 160% (inactive); in assay [2], 3.02% (active); in assay [3], 81.9% (inactive); in assay [4] (setting [7]) it was 94.5%; in assay [4] (setting [8]) it was 81.9%. Further, the differential viability (reversal) in assay [4] (H69AR cells + 2 uM doxorubicin) was -12.5% (inactive). The results for the inhibition in assay [5] and in assay [6] were -0.13% (inactive) and 24.5% (inactive), respectively.

Regarding `O=C(Nc1ccccn1)N1CCOCC1`, the viability in assay [1] is 123% (inactive); in assay [2] it was 110% (inactive); in assay [3], 95.5% (inactive); in assay [4] (setting [7]), 89.1%; in assay [4] (setting [8]), 95.5%. Also, the differential viability (reversal) in assay [4] (H69AR cells + 2 uM doxorubicin) is 6.42% (inactive). Also, the inhibition in assay [5] was -7.3% (inactive); in assay [6] it was -5.45% (inactive).

In the case of `COc1cccc2sc(NC(=O)c3ccc(S(=O)(=O)N4CCOCC4)cc3)nc12`, the viability in assay [1] is 113% (inactive); in assay [2], 85.5% (inactive); in assay [3] it was 86.7% (inactive); in assay [4] (setting [7]) it was 69.8%; in assay [4] (setting [8]), 86.7%. Moreover, the differential viability (reversal) in assay [4] (H69AR cells + 2 uM doxorubicin) is 16.8% (inactive). For the same compound, the inhibition in assay [5] was -7.16% (inactive); in assay [6], -8.18% (inactive).

`CCCCNC(=O)CSc1nc2ccc(N3CCOCC3)cc2c(=O)n1CCc1ccccc1`: the viability is 95.5% (inactive) in assay [1]; 70.1% (inactive) in assay [2]; 69.3% (inactive) in assay [3]; 51.3% in assay [4] (setting [7]); 69.3% in assay [4] (setting [8]). For the same compound, the differential viability (reversal) in assay [4] (H69AR cells + 2 uM doxorubicin) was 18.1% (inactive). Besides, the inhibition was -7.16% (inactive) in assay [5] and 4.13% (inactive) in assay [6].

`Cc1noc(C)c1CSc1nnc2scc(-c3ccc(Cl)cc3)n12`: the viability is 88% (inactive) in assay [1]; 113% (inactive) in assay [2]; 91.6% (inactive) in assay [3]; 86.7% in assay [4] (setting [7]); 91.6% in assay [4] (setting [8]). For the same compound, the differential viability (reversal) in assay [4] (H69AR cells + 2 uM doxorubicin) was 4.96% (inactive). Also, the inhibition in assay [5] is -8.63% (inactive); in assay [6], 1.13% (inactive).

`CC1(C)CN=C(N2CCN(c3ncnc4sc5c(c34)CCCC5)CC2)S1`: the viability is 72% (inactive) in assay [1]; 54.2% (inactive) in assay [2]; 77.3% (inactive) in assay [3]; 85.6% in assay [4] (setting [7]); 77.3% in assay [4] (setting [8]). The differential viability (reversal) in assay [4] (H69AR cells + 2 uM doxorubicin) is -8.36% (inactive). Besides, the inhibition in assay [5] is -1.15% (inactive); in assay [6], 0.83% (inactive).

On to `CCCNC(=O)NS(=O)(=O)c1ccc(Cl)cc1`, for which the viability in assay [1] was 124% (inactive); in assay [2], 85% (inactive); in assay [3], 97.5% (inactive); in assay [4] (setting [7]), 87.1%; in assay [4] (setting [8]), 97.5%. Besides, the differential viability (reversal) in assay [4] (H69AR cells + 2 uM doxorubicin) is 10.4% (inactive). The inhibition was -1.17% (inactive) in assay [5] and 0.83% (inactive) in assay [6].

Regarding `Cc1cc(C)n(-c2nc3sc4c(c3c3nnc(SC(C)C)n23)CC(C)(C)OC4)n1`, the viability in assay [1] was 96% (inactive); in assay [2], 96.6% (inactive); in assay [3], 84.4% (inactive); in assay [4] (setting [7]) it was 82%; in assay [4] (setting [8]) it was 84.4%. Also, the differential viability (reversal) in assay [4] (H69AR cells + 2 uM doxorubicin) was 2.36% (inactive). Also, the inhibition in assay [5] is 1.23% (inactive); in assay [6], 17.6% (inactive).

Regarding `O=C(O)c1cc(-c2ccccc2)nc2ccccc12`, the viability in assay [1] was 91% (inactive); in assay [2], 92.7% (inactive); in assay [3], 76.7% (inactive); in assay [4] (setting [7]), 74.6%; in assay [4] (setting [8]) it was 76.7%. The differential viability (reversal) in assay [4] (H69AR cells + 2 uM doxorubicin) was 2.04% (inactive). Besides, the inhibition is 2.99% (inactive) in assay [5] and 4.83% (inactive) in assay [6].

Regarding `COc1ccc2c3c(c(=O)oc2c1OCC(N)=O)CCCC3`, the viability in assay [1] was 117% (inactive); in assay [2], 117% (inactive); in assay [3], 97.6% (inactive); in assay [4] (setting [7]) it was 81.3%; in assay [4] (setting [8]), 97.6%. The differential viability (reversal) in assay [4] (H69AR cells + 2 uM doxorubicin) was 16.2% (inactive). For the same compound, the inhibition in assay [5] is -5.48% (inactive); in assay [6], -2.55% (inactive).

Consider `CCCC(OC(=O)CN1C(=O)COc2ccccc21)C(=O)NC1CCCC1` (centres undefined), for which the viability in assay [1] was 63% (inactive); in assay [2], 107% (inactive); in assay [3] it was 91.7% (inactive); in assay [4] (setting [7]) it was 90.3%; in assay [4] (setting [8]) it was 91.7%. Besides, the differential viability (reversal) in assay [4] (H69AR cells + 2 uM doxorubicin) was 1.34% (inactive). Besides, the values for the inhibition in assay [5] and in assay [6] were -7.12% (inactive) and 3.09% (inactive), respectively.

For the compound `CC1=C(C(=O)Nc2ccccc2C)C(c2ccc(C)o2)N2C(=O)CSC2=N1` (centres undefined), the viability in assay [1] was 105% (inactive); in assay [2], 106% (inactive); in assay [3] it was 96.4% (inactive); in assay [4] (setting [7]), 88.2%; in assay [4] (setting [8]), 96.4%. In addition, in assay [4] (H69AR cells + 2 uM doxorubicin), the differential viability (reversal) was 8.25% (inactive). Further, the inhibition is -9.04% (inactive) in assay [5] and 2.26% (inactive) in assay [6].

As to `Cc1cccc(N2CCN(C(=O)C3CCCN(S(=O)(=O)c4c(C)noc4C)C3)CC2)c1C` (centres undefined), the viability was 78% (inactive) in assay [1]; 53.1% (inactive) in assay [2]; 81.9% (inactive) in assay [3]; 79.7% in assay [4] (setting [7]); 81.9% in assay [4] (setting [8]). Also, in assay [4] (H69AR cells + 2 uM doxorubicin), the differential viability (reversal) was 2.14% (inactive). Besides, the inhibition in assay [5] was -3.21% (inactive); in assay [6], 0.83% (inactive).

On to `Nc1nnnn1NCc1cccc(OCc2ccccc2)c1`, for which the viability in assay [1] was 112% (inactive); in assay [2], 88.8% (inactive); in assay [3], 104% (inactive); in assay [4] (setting [7]), 89%; in assay [4] (setting [8]), 104%. Moreover, in assay [4] (H69AR cells + 2 uM doxorubicin), the differential viability (reversal) was 15.4% (inactive). Besides, the results for the inhibition in assay [5] and in assay [6] were -7.95% (inactive) and 3.71% (inactive), respectively.

In the case of `O=C(C1=C(O)C(=O)N(c2ncccn2)C1c1cccc(Cl)c1)c1ccco1` (centres undefined), the viability was 119% (inactive) in assay [1]; 93% (inactive) in assay [2]; 89.2% (inactive) in assay [3]; 92.4% in assay [4] (setting [7]); 89.2% in assay [4] (setting [8]). In assay [4] (H69AR cells + 2 uM doxorubicin), the differential viability (reversal) is -3.12% (inactive). The inhibition in assay [5] is 2.33% (inactive); in assay [6], 1.29% (inactive).

Turning to `Cc1oc(-c2ccc(Cl)cc2)cc1-c1nn2c(-c3ccoc3C)nnc2s1`, the viability in assay [1] was 86% (inactive); in assay [2], 75.3% (inactive); in assay [3] it was 83.7% (inactive); in assay [4] (setting [7]) it was 95.7%; in assay [4] (setting [8]), 83.7%. Besides, the differential viability (reversal) in assay [4] (H69AR cells + 2 uM doxorubicin) was -12% (inactive). For the same compound, the inhibition in assay [5] is 18.9% (inactive); in assay [6] it was 3.06% (inactive).

As for `COCC(=O)n1nc(NCc2ccc(OC)cc2)nc1NCc1ccc(OC)cc1`, the viability was 116% (inactive) in assay [1]; 105% (inactive) in assay [2]; 99.8% (inactive) in assay [3]; 90.5% in assay [4] (setting [7]); 99.8% in assay [4] (setting [8]). Further, the differential viability (reversal) in assay [4] (H69AR cells + 2 uM doxorubicin) was 9.29% (inactive). Further, the inhibition in assay [5] was 53.3% (active); in assay [6], 28.6% (inactive).

In the case of `O=C(CN1CCN(c2ccccn2)CC1)N1c2ccccc2CCc2ccccc21`, the viability in assay [1] was 95% (inactive); in assay [2], 88.1% (inactive); in assay [3], 107% (inactive); in assay [4] (setting [7]) it was 108%; in assay [4] (setting [8]), 107%. In addition, the differential viability (reversal) in assay [4] (H69AR cells + 2 uM doxorubicin) is -0.175% (inactive). The values for the inhibition in assay [5] and in assay [6] were -6.08% (inactive) and -0.55% (inactive), respectively.
